Test results as given in ChEMBL document CHEMBL3352283, “Benzodioxane-benzamides as new bacterial cell division inhibitors” (Eur J Med Chem, 2015).
In brackets after ≈: the same amount, converted by molar mass. Activity calls are given as the source filed them. No cut-off for these calls is given here.

Legend:
Escherichia coli = assay: Antibiotic activity against Escherichia coli DH5alpha assessed as growth inhibition after 2 days by optical microscopy; format: functional; conditions: DH5[alpha], 48 h
Staphylococcus aureus [1] = assay: Antibiotic activity against Staphylococcus aureus assessed as growth inhibition after 2 days by optical microscopy; format: functional; conditions: 48 h
Staphylococcus aureus [2] = assay: Antibiotic activity against Staphylococcus aureus assessed as growth inhibition after compound washout by optical microscopy; format: functional
Vero = assay: (§1) Cytotoxicity against african green monkey Vero cells assessed as reduction in cell viability after 24 hrs by MTT assay; format: cell-based; conditions: chlorocebus sabaeus, vero, 24 h
How it was run: (§2)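 Vero or MRC-5 cells kept in DMEM with 10% heat-inactivated calf serum, 37 °C, 5% CO₂; compound-treated cells given MTT for 3 h at 37 °C, then DMSO 10 min, absorbance at 570 nm; cytotoxicity % = 100 − (sample OD/untreated OD) × 100; TD50/TD90 = dose cutting viability 50% or 90%.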

[3] = as §1; format: cell-based; conditions: chlorocebus sabaeus, Vero cells; read-out: TD50; how it was run: as §2
[4] = Therapeutic index, ratio of TD90 for human MRC5 cells to MBC for Staphylococcus aureus; format: cell-based; conditions: read-out: TI
How it was run: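 Therapeutic index calculated as MRC-5 TD90 (MTT assay) divided by MBC measured after washout regrowth test.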

MRC5 = assay: (§3) Cytotoxicity against human MRC5 cells assessed as reduction in cell viability after 24 hrs by MTT assay; format: cell-based; conditions: mrc5, 24 h; how it was run: as §2
[5] = as §3; format: cell-based; conditions: MRC5 cells, read-out: TD50; how it was run: as §2
Staphylococcus aureus [6] = assay: Antibiotic activity against Staphylococcus aureus assessed as ballooning of cocci at 1 to 4 times MIC concentration by phase-contrast microscopy; format: functional, organism-based

| MIC (Escherichia coli) | MIC (Staphylococcus aureus [1]) | SMILES | MBC (Staphylococcus aureus [2]) | TD90 (Vero) | CC50 at 24 h [3] | selectivity ratio [4] | TD90 (MRC5) | CC50 at 24 h [5] | Activity (Staphylococcus aureus [6]) |
| --- | --- | --- | --- | --- | --- | --- | --- | --- | --- |
| 20 mg/L (≈ 58.4 µM) | 10 mg/L (≈ 29.2 µM) | CCCCCCCCCOc1ccc(F)c(C(=O)NCCN)c1F |  | 120 µg/mL | 60 mg/L (≈ 175 µM) |  | 80 µg/mL | 35 mg/L (≈ 102 µM) |  |
| > 100 mg/L | > 100 mg/L | CCCCCCCCCOc1ccc(F)c(C(=O)NCCO)c1F |  |  |  |  |  |  |  |
| > 100 mg/L | 20 mg/L (≈ 54.9 µM) | NCCNC(=O)c1c(F)ccc(OCC2COc3ccccc3O2)c1F (stereo not given) | 40 mg/L (≈ 110 µM) |  |  |  |  |  |  |
| > 100 mg/L | 1 mg/L (≈ 2.81 µM) | NC(=O)c1c(F)ccc(OCC2COc3cc(Cl)ccc3O2)c1F (racemic) | 2.5 mg/L (≈ 7.03 µM) | 800 µg/mL | 550 mg/L (≈ 1550 µM) | 320 | 800 µg/mL | 650 mg/L (≈ 1830 µM) |  |
| > 100 mg/L | > 100 mg/L | NCC(O)COCCCCOc1ccc(F)c(C(N)=O)c1F (racemic) |  |  |  |  |  |  |  |
| > 100 mg/L | > 100 mg/L | NC(=O)c1c(F)ccc(OCCCCOCC(O)CO)c1F (stereo not given) |  |  |  |  |  |  |  |
| > 100 mg/L | 0.1 mg/L (≈ 0.334 µM) | CCCCCCCCCOc1ccc(F)c(C(N)=O)c1F | 0.25 mg/L (≈ 0.835 µM) | > 200 µg/mL | 90 mg/L (≈ 301 µM) | > 800 | > 200 µg/mL | 100 mg/L (≈ 334 µM) |  |

The next lines start with the molecule.

| SMILES | MIC (Escherichia coli) | MIC (Staphylococcus aureus [1]) | MBC (Staphylococcus aureus [2]) | TD90 (Vero) | CC50 at 24 h [3] | selectivity ratio [4] | TD90 (MRC5) | CC50 at 24 h [5] | Activity (Staphylococcus aureus [6]) |
| --- | --- | --- | --- | --- | --- | --- | --- | --- | --- |
| CCCCCCCCCOc1ccc(F)c(C2=NCCO2)c1F | > 100 mg/L | > 100 mg/L |  |  |  |  |  |  |  |
| NC(=O)c1c(F)ccc(OC[C@@H]2COc3ccc(Cl)cc3O2)c1F | > 100 mg/L | 0.25 mg/L (≈ 0.703 µM) | 0.5 mg/L (≈ 1.41 µM) | > 200 µg/mL | > 200 mg/L | > 1600 | > 800 µg/mL | 600 mg/L (≈ 1690 µM) |  |
| CCCCCCCCCOc1ccc(F)c(C(=O)NCCNC(=O)c2c(F)ccc(OCCCCCCCCC)c2F)c1F | > 100 mg/L | > 100 mg/L |  |  |  |  |  |  |  |
| NC(=O)c1c(F)ccc(OC[C@H]2COc3ccc(Cl)cc3O2)c1F | > 100 mg/L | 1 mg/L (≈ 2.81 µM) | 2.5 mg/L (≈ 7.03 µM) | > 200 µg/mL | > 200 mg/L | > 320 | > 800 µg/mL | 400 mg/L (≈ 1120 µM) |  |
| NC(=O)c1c(F)ccc(OCC2COc3ccccc3O2)c1F (racemic) | > 100 mg/L | 5 mg/L (≈ 15.6 µM) | 80 mg/L (≈ 249 µM) |  |  |  |  |  |  |
| NC(=O)c1c(F)ccc(OCC2COc3ccc(Cl)cc3O2)c1F (racemic) | > 100 mg/L | 0.5 mg/L (≈ 1.41 µM) | 0.5 mg/L (≈ 1.41 µM) | > 800 µg/mL | 450 mg/L (≈ 1270 µM) | > 1600 | > 800 µg/mL | 500 mg/L (≈ 1410 µM) | Active |
| CCCCCCCCCOc1ccc(F)c(C#N)c1F | > 100 mg/L | > 100 mg/L |  |  |  |  |  |  |  |
